Data from paper PMC8223195 (Molecular Diversity, 2021).

Columns and labels:
hCoV-229E = assay type: cell-based, human corona virus 229E; details: for EC50: (*) mean of three independent experiments ± SEM
LN-229 (glioblastoma) = test: IncuCyte real-time proliferation assay, LN-229; assay type: cell-based; details: LN-229, 72 h
[1] = tested on: Capan-1 (pancreatic adenocarcinoma); test: IncuCyte real-time proliferation assay, Capan-1; assay type: cell-based
[2] = tested on: HCT-116 (colorectal carcinoma); test: IncuCyte real-time proliferation assay, HCT-116; assay type: cell-based; details: HCT-116, 72 h
[3] = tested on: NCI-H460 (lung carcinoma); test: IncuCyte real-time proliferation assay, NCI-H460; assay type: cell-based; details: NCI-H460, 72 h
[4] = tested on: DND-41 (acute lymphoblastic leukemia); test: IncuCyte real-time proliferation assay, DND-41; assay type: cell-based
[5] = tested on: HL-60 (acute myeloid leukemia); test: IncuCyte real-time proliferation assay, HL-60; assay type: cell-based; details: HL-60, 72 h
[6] = tested on: K-562 (chronic myeloid leukemia); test: IncuCyte real-time proliferation assay, K-562; assay type: cell-based
[7] = tested on: Z-138 (non-Hodgkin lymphoma); test: IncuCyte real-time proliferation assay, Z-138; assay type: cell-based; details: Z-138, 72 h
[8] = tested on: peripheral blood mononuclear cells (PBMCs); test: In vitro apoptosis induction assay in PBMC; assay type: cell-based; details: 72 h
In short: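 Counter-screen on normal PBMCs from two healthy donors. Cells were exposed to graded test-compound concentrations with Caspase-3/7 Green Reagent added. Activated intracellular caspase-3/7 cleaves the reagent at its DEVD motif, marking apoptotic cells. Propidium iodide staining separated dead from live cells. Read-out: numbers of apoptotic and dead cells.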

[9] = tested on: alpha-tubulin in HEp-2 cells; test: Tubulin immune fluorescence staining in HEp-2 cells; assay type: cell-based, human; details: HEp-2 cells treated for 3 h
[10] = * mean of two independent experiments ± SEM
[11] = Capan-1, 72 h, * mean of two independent experiments ± SEM
[12] = DND-41, 72 h, * mean of two independent experiments ± SEM
[13] = K-562, 72 h, * mean of two independent experiments ± SEM

| Compound | EC50 (hCoV-229E) [µM] | IC50 (LN-229 (glioblastoma); [10]) [µM] | IC50 [1, 11] [µM] | IC50 [2, 10] [µM] | IC50 [3, 10] [µM] | IC50 [4, 12] [µM] | IC50 [5, 10] [µM] | IC50 [6, 13] [µM] | IC50 [7, 10] [µM] | CC50 (HEL 299 cells) [µM] | other results |
| --- | --- | --- | --- | --- | --- | --- | --- | --- | --- | --- | --- |
| Cc1cc(C)n(-c2nnc3n2NC(c2ccc(Cl)cc2)C(C(=O)c2ccc(Br)cc2)S3)n1 (racemic) [5 g, ( ±)-(4-Bromophenyl)(6-(4-chlorophenyl)-3-(3,5-dimethyl-1H-pyrazol-1-yl)-6,7-dihydro-5H-triazolo[3,4-b][1,3,4]thiadiazin-7-yl)methanone] | > 100 | > 100 | > 100 | > 100 | > 100 | > 100 | > 100 | > 100 | > 100 | > 100 | – |
| Cc1cc(C)n(-c2nnc3n2NC(c2cc(F)c(F)c(F)c2)C(C(=O)c2ccccc2)S3)n1 (racemic) [5 k, ( ±)-(3-(3,5-Dimethyl-1H-pyrazol-1-yl)-6-(3,4,5-trifluorophenyl)-6,7-dihydro-5H-[1,2,4]triazole [3,4-b][1,3,4]thiadiazin-7-yl)(phenyl)methanone] | > 100 | > 100 | > 100 | > 100 | > 100 | > 100 | > 100 | > 100 | > 100 | > 100 | – |
| COc1cc(C2Nn3c(nnc3-n3nc(C)cc3C)SC2C(=O)c2ccccc2)cc(OC)c1OC (racemic) [5 m, ( ±)-(3-(3,5-Dimethyl-1H-pyrazol-1-yl)-6-(3,4,5-trimethoxyphenyl)-6,7-dihydro-5H-[1,2,4]triazole [3,4-b][1,3,4]thiadiazin-7-yl)(phenyl)methanone] | 95.7 | > 100 | > 100 | > 100 | > 100 | > 100 | > 100 | > 100 | > 100 | > 100 | – |
| Cc1cc(C)n(-c2nnc3n2NC(c2cccs2)C(C(=O)c2ccc([N+](=O)[O-])cc2)S3)n1 (racemic) [5 s, ( ±)-(3-(3,5-Dimethyl-1H-pyrazol-1-yl)-6-(thiophen-2-yl)-6,7-dihydro-5H-[1,2,4]triazolo[3,4-b][1,3,4]thiadiazin-7-yl)(4-nitrophenyl)methanone] | > 100 | > 100 | > 100 | > 100 | > 100 | > 100 | > 100 | > 100 | > 100 | > 100 | – |
| Cc1ccc(C(=O)C2Sc3nnc(-n4nc(C)cc4C)n3NC2c2ccc(C)cc2)cc1 (racemic) [Compound 5b, ( ±)-(3-(3,5-Dimethyl-1H-pyrazol-1-yl)-6-(p-tolyl)-6,7-dihydro-5H-[1,2,4]triazolo[3,4-b][1,3,4]thiadiazin-7-yl)(p-tolyl)methanone] | 4.7 ± 0.5 | 47.1 | 57.5 | 67.8 | > 100 | 39.3 | 50.9 | 10.4 | 48.4 | 81.5 | selectivity index (hCoV-229E): favorable selectivity indexes |
| Cc1cc(C)n(-c2nnc3n2NC(c2ccc([N+](=O)[O-])cc2)C(C(=O)c2ccc([N+](=O)[O-])cc2)S3)n1 (racemic) [Compound 5c, ( ±)-(3-(3,5-Dimethyl-1H-pyrazol-1-yl)-6-(4-nitrophenyl)-6,7-dihydro-5H-[1,2,4]triazolo[3,4-b][1,3,4]thiadiazin-7-yl)(4-nitrophenyl)methanone] | 24.4 | > 100 | > 100 | > 100 | > 100 | > 100 | > 100 | > 100 | > 100 | > 100 | – |
| Cc1cc(C)n(-c2nnc3n2NC(c2ccccc2Br)C(C(=O)c2ccc(F)cc2)S3)n1 (racemic) [Compound 5e, ( ±)-(6-(2-Bromophenyl)-3-(3,5-dimethyl-1H-pyrazol-1-yl)-6,7-dihydro-5H-[1,2,4]triazolo[3,4-b][1,3,4]thiadiazin-7-yl)(4-fluorophenyl)methanone] | > 100 | > 100 | > 100 | > 100 | > 100 | > 100 | > 100 | > 100 | > 100 | > 100 | – |
| Cc1ccc(C(=O)C2Sc3nnc(-n4nc(C)cc4C)n3NC2c2ccccc2Br)cc1 (racemic) [Compound 5f, ( ±)-(6-(2-Bromophenyl)-3-(3,5-dimethyl-1H-pyrazol-1-yl)-6,7-dihydro-5H-[1,2,4]triazolo[3,4-b][1,3,4]thiadiazin-7-yl)(p-tolyl)methanone] | 3.2 ± 1.8 | > 100 | > 100 | > 100 | > 100 | > 100 | > 100 | > 100 | > 100 | > 100 | selectivity index (hCoV-229E): favorable selectivity indexes |
| Cc1ccc(C(=O)C2Sc3nnc(-n4nc(C)cc4C)n3NC2c2cc(F)c(F)c(F)c2)cc1 (racemic) [Compound 5j, ( ±)-(3-(3,5-Dimethyl-1H-pyrazol-1-yl)-6-(3,4,5-trifluorophenyl)-6,7-dihydro-5H-[1,2,4]triazole [3,4-b][1,3,4]thiadiazin-7-yl)(p-tolyl)methanone] | > 100 | 2.7 ± 0.2 | 2.3 ± 0.2 | 2.5 ± 0.09 | 56 | 2.4 ± 0.4 | 13 ± 2.8 | 3.4 ± 0.2 | 1.9 ± 0.03 | 23.8 | viability of normal PBMCs ([8]; PBMC from two healthy donors, 100 to 0.16 µM): did not inhibit the viability; number of apoptotic and dead cells ([8]; PBMC, 100 µM, caspase-3/7 and PI): small increase in the number of apoptotic and dead cells; polymerization of tubulin [9]: inhibit the polymerization of tubulin in a dose-dependent manner |
| COc1ccc(C(=O)C2Sc3nnc(-n4nc(C)cc4C)n3NC2c2ccccc2Cl)cc1 (racemic) [Compound 5n, ( ±)-(6-(2-Chlorophenyl)-3-(3,5-dimethyl-1H-pyrazol-1-yl)-6,7-dihydro-5H-[1,2,4]triazolo[3,4-b][1,3,4]thiadiazin-7-yl)(4-methoxyphenyl)methanone] | > 100 | 68.3 | 63.1 | > 100 | > 100 | 91.7 | 71.2 | 53.2 | 53.9 | > 100 | – |
| Cc1ccc(C(=O)C2Sc3nnc(-n4nc(C)cc4C)n3NC2c2ccco2)cc1 (racemic) [Compound 5r, ( ±)-(3-(3,5-Dimethyl-1H-pyrazol-1-yl)-6-(furan-2-yl)-6,7-dihydro-5H-[1,2,4]triazolo[3,4-b] [1,3,4]thiadiazin-7-yl)(p-tolyl)methanone] | > 100 | 43.9 | 54.3 | 69 | 47 | 70.2 | 54 | 23.5 | 50.2 | > 100 | – |
| Cc1cc(C)n(-c2nnc3n2NC(c2ccco2)C(C(=O)c2ccc([N+](=O)[O-])cc2)S3)n1 (racemic) [Compound 5t, ( ±)-(3-(3,5-Dimethyl-1H-pyrazol-1-yl)-6-(furan-2-yl)-6,7-dihydro-5H-[1,2,4]triazolo[3,4-b][1,3,4]thiadiazin-7-yl)(4-nitrophenyl)methanone] | > 100 | 62.7 | > 100 | > 100 | > 100 | > 100 | 74.5 | 79.3 | 49.5 | > 100 | – |
| COc1ccc(C2=C(C(=O)c3ccc([N+](=O)[O-])cc3)Sc3nnc(-n4nc(C)cc4C)n3N2)c(OC)c1 [Compound 5p, ( ±)-(6-(2,4-dimethoxyphenyl)-3-(3,5-dimethyl-1H-pyrazol-1-yl)-5H-[1,2,4]triazolo[3,4-b][1,3,4]thiadiazin-7-yl)(4-nitrophenyl)methanone] | > 100 | > 100 | > 100 | > 100 | > 100 | > 100 | > 100 | > 100 | > 100 | > 100 | – |
| CC(=O)O[C@@]12CO[C@@H]1C[C@H](O)[C@@]1(C)C(=O)[C@H](O)C3=C(C)[C@@H](OC(=O)[C@H](O)[C@@H](NC(=O)OC(C)(C)C)c4ccccc4)C[C@@](O)([C@@H](OC(=O)c4ccccc4)[C@H]21)C3(C)C [Docetaxel, reference compound] | – | – | – | – | – | – | – | – | – | – | IC50 (LN-229 (glioblastoma); Homo sapiens): 0.0087 ± 0.0004 µM; IC50 ([1]; Homo sapiens, CAPAN-1, 72 h): 0.0042 ± 0.0021 µM; IC50 ([2]; Homo sapiens): 0.0009 ± 0.0008 µM; IC50 ([3]; Homo sapiens): 0.0038 ± 0.0029 µM; IC50 ([4]; DND41, 72 h): 0.0033 ± 0.0014 µM; IC50 ([5]; Homo sapiens): 0.0023 ± 0.0003 µM; IC50 ([6]; Homo sapiens, K562, 72 h): 0.0037 ± 0.0003 µM; IC50 ([7]; Homo sapiens): 0.0011 ± 0.0008 µM |
| CN[C@@H]1C[C@H]2O[C@@](C)([C@@H]1OC)n1c3ccccc3c3c4c(c5c6ccccc6n2c5c31)C(=O)NC4 [STS, staurosporine, reference compound] | – | – | – | – | – | – | – | – | – | – | IC50 (LN-229 (glioblastoma); Homo sapiens): 0.0229 ± 0.0021 µM; IC50 ([1]; Homo sapiens, CAPAN-1, 72 h): 0.0007 ± 0.0002 µM |
